Measurements published in PubChem BioAssay.
A number with no mark means an inactive call.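 Rule for the calls: active = growth inhibition above 25% in both replicates, a cutoff set 3 SD above the mean; inconclusive = above 25% in only one replicate; inactive = the rest.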

assay: OD615 S. cerevisiae growth inhibition, permissive medium, pilot counter-assay, permissive growth control for S. cerevisiae lifespan shortening project (AID 705); conditions: OD615, 24 h, at 10 µM, hits give high values
In short: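 System: Engineered DeaD yeast | Buffer or medium: SC raffinose/galactose permissive medium | Incubation: Cells pre-grown 4 h, then 24 h compound exposure, 30 °C humidified | Measured by: Absorbance (optical density) at 615 nm | Read-out: Reduction in yeast growth (OD615)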

Point of comparison: `CCOC(=O)N1CCC(NC(=O)C2CCN(Cc3nc(-c4ccc(CC)cc4)oc3C)CC2)CC1`, growth inhibition -8.25%. Against it:
- O=C(NCc1ccco1)c1cc(S(=O)(=O)N2CCOCC2)ccc1Cl — lower, -8.68%
- CCCCCOC(=O)NCC(O)c1ccccc1 (centres undefined) — lower, -12.5%
- CC(NC(=O)c1ccc(Cl)cc1)C(=O)N1CCCCC1 (centres undefined) — higher, 2.3%
- CCOc1ccc(S(=O)(=O)Nc2ccccc2C(=O)NCC2CCCO2)cc1 (centres undefined) — lower, -13%
- CCOC(=O)c1sc2nc(NC(=O)c3cccs3)sc2c1C — higher, 5.51%
- Cc1noc(C)c1S(=O)(=O)NC1CCN(Cc2ccccc2)CC1 — lower, -12.1%
- CCOC(=O)c1ccccc1NC(=O)C1COc2ccccc2O1 (centres undefined) — lower, -25.8%
- Cc1ccc(C2CC(c3cccc(C)c3)n3ncnc3N2)cc1 (centres undefined) — higher, 3.83%
- CCN1C(=O)C(O)(CC(=O)c2ccc3c(c2)OCCO3)c2ccccc21 (centres undefined) — higher, -0.735%
- CN(C)c1nc(N)nc(-c2cccnc2)n1 — higher, -0.465%
- CCOC(=O)c1cccc(NC(=O)CNC(=O)C2CCCCC2)c1 — higher, 3.97%
- Cn1cc(S(=O)(=O)Nc2ccc(F)cc2F)c(=O)n(C)c1=O — lower, -11.6%
- O=C1NCCCC1C(=O)NCCNC(=O)C(F)(F)F (centres undefined) — higher, -4.04%
- CCc1ccc(C2CC(c3cccc(Cl)c3)n3nc(N)nc3N2)cc1 (centres undefined) — higher, -3.09%
- CN1CCN(C(=O)c2ccccc2NC(=O)Cc2ccccc2)CC1 — lower, -12.3%
- Cc1nnc(Sc2nc3c(c(=O)[nH]c(=O)n3C)n2Cc2ccccc2Cl)s1 — lower, -9.12%
- CN(C)CCNC(=O)c1cc2cc(Br)ccc2oc1=O — lower, -22.2%
- CCOc1ccc(C2CC(c3cccc(OC)c3)Nc3ncnn32)cc1 (centres undefined) — higher, -2.08%
- COc1ccc(C(=O)N2CCC(C(=O)Nc3cccc(C)c3)CC2)cc1OC — higher, -0.875%
- CCOC(=O)C1C(=O)N(C(=O)c2cncc(Br)c2)CC1c1ccccc1 (centres undefined) — higher, -0.835%
- O=C(Nc1nnc(-c2ccc(Cl)cc2)o1)c1ccccc1Br — higher, 0.92%
- O=C(O)c1cccc2c1C(=O)N(C1CCCCC1)C2 — lower, -18.8%
- CCOC(=O)C1CCCN(C(=O)Cn2nc(CC)n3c(cc4sccc43)c2=O)C1 (centres undefined) — higher, -3.41%
- CCOCCCNC(=O)C(c1ccc(C)cc1)N(Cc1ccc2c(c1)OCO2)C(=O)CNC(C)=O (centres undefined) — lower, -8.64%
- CSc1ccc(Cl)c(C(=O)NCc2ccco2)c1 — higher, -3.93%
- O=C(CSc1ncnc2c1oc1ccccc12)Nc1cccc(C(F)(F)F)c1 — lower, -12.2%
- O=C(Nc1ccc(-c2nc3cccnc3s2)cc1)c1ccco1 — higher, -4.68%
- O=C(O)CN1C(=O)C2C3C=CC(C3)C2C1=O (centres undefined) — lower, -14.3%
- CCCn1c(N2CCN(Cc3cccc(C)c3)CC2)nc2c1c(=O)[nH]c(=O)n2C — higher, 5.6%
- O=C(O)CC(CNS(=O)(=O)c1ccccc1)c1ccccc1 (centres undefined) — higher, -1.83%
- CC1Cc2nc(SCC(=O)OCc3ccccc3)n(C)c(=O)c2S1 (centres undefined) — higher, 5.29%
- C=CCn1c(=O)c(C(=O)Nc2ccccc2OC)c(O)c2ccccc21 — higher, 1.44%
- O=C(NCC1CCCO1)c1ccc(CS(=O)(=O)c2ccc(Br)cc2)o1 (centres undefined) — lower, -9.31%
- Oc1cc(Cc2ccccc2)cnc1CN1CCCCC1 — lower, -10.9%
- CCOc1ccccc1NC(=O)CSc1nnc(-c2ccccn2)n1Cc1ccco1 — higher, -4.62%
- COc1ccc(OC)c2sc(NC(=O)c3ccc(S(=O)(=O)N(C)C)cc3)nc12 — lower, -19.3%
- O=C(CN1C(=O)c2ccccc2S1(=O)=O)NC1CCCCCC1 — higher, 2.58%
- CCN(CCC(=O)Nc1cc(OC)cc(OC)c1)Cc1ccccc1 — higher, 1.21%
